Source: ChEMBL document CHEMBL1156759, “Identification and optimization of inhibitors of Trypanosomal cysteine proteases: cruzain, rhodesain, and TbCatB” (J Med Chem, 2010)
pIC50: −log10 of the molar value. The source made the active and inactive calls. The calls are words filed in the database; no cut-off is given here.

Molecular target: T1, Papain (Carica papaya, UniProt P00784)
T1 sequence (P00784 whole entry): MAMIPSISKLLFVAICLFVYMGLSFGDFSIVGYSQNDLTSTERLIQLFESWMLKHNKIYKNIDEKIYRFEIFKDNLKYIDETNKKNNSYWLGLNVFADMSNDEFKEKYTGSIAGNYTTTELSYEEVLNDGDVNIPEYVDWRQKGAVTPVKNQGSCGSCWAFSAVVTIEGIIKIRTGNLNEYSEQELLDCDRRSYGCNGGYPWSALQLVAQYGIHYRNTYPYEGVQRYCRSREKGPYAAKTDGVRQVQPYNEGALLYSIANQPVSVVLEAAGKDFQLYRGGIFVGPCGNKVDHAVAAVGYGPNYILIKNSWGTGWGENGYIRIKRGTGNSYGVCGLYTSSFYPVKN
Assay: Inhibition of papaya papain
Conditions: not given
In short: (§1)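 Profiling panel run externally as 10-dose, 3-fold serial dilutions of compound. Protease activity followed as a time course of fluorescence increase from a fluorescently labeled peptide substrate. The initial linear slope (signal/min) was analysed.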

SMILES | pIC50
N#Cc1nc(Nc2cccc(Cl)c2)nc(NC2CCCC2)n1 | 6.29
N#Cc1nc(Nc2cc(F)cc(F)c2)nc(NC2CCCC2)n1 | 6.41

System: Trypanosoma cruzi
Assay: Antitrypanosomal activity against Trypanosoma cruzi Y trypomastigotes infected in mouse J774 cells at 1 uM after 27 days medium replaced every 48 hrs
Format: functional, organism-based
Conditions: not given
In short: (§2)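 Irradiated (1000 rad) J774 macrophages plated overnight, infected 2 h with Y strain trypomastigotes, parasites removed, then cultured in RPMI-1640 with compound (n = 3); untreated infected and 10 μM K777 controls per experiment. Medium replaced every 48 h over 27 days; daily phase-contrast microscopy (400×) for free trypomastigotes and host toxicity; cultures kept 14 further days to confirm cure.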

SMILES | Activity
N#Cc1nc(Nc2cccc(Cl)c2)nc(NC2CCCC2)n1 | inactive
N#Cc1nc(Nc2cccc(Br)c2)nc(NC2CCCC2)n1 | inactive
N#Cc1nc(Nc2cc(F)cc(F)c2)nc(NC2CCCC2)n1 | inactive

Molecular target: Caspase-5 (Homo sapiens, UniProt P51878)
Sequence (P51878 137-327 limits assumed): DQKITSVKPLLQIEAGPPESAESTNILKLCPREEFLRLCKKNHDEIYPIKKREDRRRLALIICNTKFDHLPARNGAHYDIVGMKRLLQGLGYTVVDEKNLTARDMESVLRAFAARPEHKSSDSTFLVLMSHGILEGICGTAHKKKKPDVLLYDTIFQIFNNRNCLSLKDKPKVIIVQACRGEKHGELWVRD
Sequence (P51878 347-434 limits assumed): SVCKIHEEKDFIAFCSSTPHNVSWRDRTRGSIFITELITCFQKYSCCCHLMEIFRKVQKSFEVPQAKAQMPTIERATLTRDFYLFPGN
Assay: Inhibition of human Caspase 5
Conditions: not given
In short: as §1

SMILES | pIC50
N#Cc1nc(Nc2cc(F)cc(F)c2)nc(NC2CCCC2)n1 | 4.87

Molecular target: Cathepsin B (Homo sapiens, UniProt P07858)
Assay: Inhibition of human Cathepsin B
Conditions: not given
In short: as §1

SMILES | pIC50
N#Cc1nc(Nc2cc(F)cc(F)c2)nc(NC2CCCC2)n1 | 5.00

System: not listed separately
Assay: Inhibition of recombinant Trypanosoma brucei cathepsin B after 5 mins by spectrofluorimetric analysis
Conditions: not given
In short: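 Recombinant TbCatB at 258 nM in 100 mM sodium acetate pH 5.5, 5 mM DTT, 0.001% Triton X-100, preincubated with compound in DMSO for 5 min at room temperature. Z-Phe-Arg-AMC 10 μM added to start. Rate of fluorescence rise read at ex 355/em 460 nm; DMSO control wells; IC50 from curve fitting.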

SMILES | pIC50
N#Cc1nc(Nc2cccc(Cl)c2)nc(NC2CCCC2)n1 | < 4.00
N#Cc1nc(Nc2cccc(Br)c2)nc(NC2CCCC2)n1 | < 4.00
N#Cc1nc(Nc2cc(F)cc(F)c2)nc(NC2CCCC2)n1 | 5.40

System: Trypanosoma cruzi
Assay: Antitrypanosomal activity against Trypanosoma cruzi Y trypomastigotes infected in mouse J774 cells at 5 uM after 27 days medium replaced every 48 hrs
Format: functional, organism-based
Conditions: not given
In short: as §2

SMILES | Activity
N#Cc1nc(Nc2cccc(Cl)c2)nc(NC2CCCC2)n1 | inactive

Molecular target: Caspase-6 (Homo sapiens, UniProt P55212)
Sequence (P55212 24-179 limits assumed): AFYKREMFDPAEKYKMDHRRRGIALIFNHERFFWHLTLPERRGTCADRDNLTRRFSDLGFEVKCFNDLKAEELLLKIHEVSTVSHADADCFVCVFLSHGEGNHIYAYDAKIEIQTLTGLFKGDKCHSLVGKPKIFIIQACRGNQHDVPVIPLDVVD
Sequence (P55212 194-293 limits assumed): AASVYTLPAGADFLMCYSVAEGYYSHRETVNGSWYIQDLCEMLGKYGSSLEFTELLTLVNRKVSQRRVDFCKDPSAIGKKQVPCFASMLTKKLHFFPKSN
Assay: Inhibition of human Caspase 6
Conditions: not given
In short: as §1

SMILES | pIC50
N#Cc1nc(Nc2cccc(Cl)c2)nc(NC2CCCC2)n1 | 5.29
N#Cc1nc(Nc2cc(F)cc(F)c2)nc(NC2CCCC2)n1 | 5.45

Molecular target: T2, Cathepsin L2 (Homo sapiens, UniProt O60911)
T2 sequence (O60911 whole entry): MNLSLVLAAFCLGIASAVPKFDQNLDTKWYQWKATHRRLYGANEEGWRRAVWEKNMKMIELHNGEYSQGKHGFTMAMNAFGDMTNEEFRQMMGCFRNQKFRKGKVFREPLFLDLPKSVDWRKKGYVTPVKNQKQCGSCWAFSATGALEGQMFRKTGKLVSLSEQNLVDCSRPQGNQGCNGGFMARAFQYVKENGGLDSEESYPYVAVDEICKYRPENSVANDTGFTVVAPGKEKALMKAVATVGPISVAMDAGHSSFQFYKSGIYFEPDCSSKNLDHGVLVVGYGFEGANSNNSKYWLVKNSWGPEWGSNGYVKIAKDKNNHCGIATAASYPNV
Assay: Inhibition of human Cathepsin V
Conditions: not given
In short: as §1

SMILES | pIC50
N#Cc1nc(Nc2cccc(Cl)c2)nc(NC2CCCC2)n1 | 6.08
N#Cc1nc(Nc2cc(F)cc(F)c2)nc(NC2CCCC2)n1 | 6.74

Molecular target: T3, Pro-cathepsin H (Homo sapiens, UniProt P09668)
T3 sequence (P09668 whole entry): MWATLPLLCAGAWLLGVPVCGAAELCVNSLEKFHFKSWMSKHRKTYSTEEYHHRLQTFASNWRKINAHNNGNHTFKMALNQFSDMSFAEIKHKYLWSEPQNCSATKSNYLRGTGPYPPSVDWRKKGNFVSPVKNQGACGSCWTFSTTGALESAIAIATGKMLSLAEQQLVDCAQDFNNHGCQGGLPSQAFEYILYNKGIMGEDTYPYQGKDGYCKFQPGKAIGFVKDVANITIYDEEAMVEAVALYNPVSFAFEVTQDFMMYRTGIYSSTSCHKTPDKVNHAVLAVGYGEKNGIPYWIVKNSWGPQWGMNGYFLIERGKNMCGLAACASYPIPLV
Assay: Inhibition of human Cathepsin H
Conditions: not given
In short: as §1

SMILES | pIC50
N#Cc1nc(Nc2cccc(Cl)c2)nc(NC2CCCC2)n1 | 4.84
N#Cc1nc(Nc2cc(F)cc(F)c2)nc(NC2CCCC2)n1 | 4.79

Molecular target: T4, Cruzipain (Trypanosoma cruzi, UniProt P25779)
T4 sequence (P25779 whole entry): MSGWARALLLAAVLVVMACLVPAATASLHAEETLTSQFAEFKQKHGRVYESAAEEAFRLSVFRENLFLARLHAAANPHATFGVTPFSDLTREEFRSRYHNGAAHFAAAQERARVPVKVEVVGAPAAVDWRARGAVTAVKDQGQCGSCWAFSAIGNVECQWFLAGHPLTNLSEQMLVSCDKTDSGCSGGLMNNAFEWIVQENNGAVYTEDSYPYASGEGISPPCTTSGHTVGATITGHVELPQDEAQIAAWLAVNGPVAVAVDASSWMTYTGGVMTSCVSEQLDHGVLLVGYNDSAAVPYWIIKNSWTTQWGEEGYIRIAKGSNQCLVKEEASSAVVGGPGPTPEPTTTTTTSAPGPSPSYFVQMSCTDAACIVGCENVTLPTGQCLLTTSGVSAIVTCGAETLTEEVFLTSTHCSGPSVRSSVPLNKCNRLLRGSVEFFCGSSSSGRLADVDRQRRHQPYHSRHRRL
Assay: Inhibition of Trypanosoma cruzi cruzain after 15 mins
Conditions: read-out: IC50
In short: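 Cruzain at 1.5 nM final in 100 mM acetate pH 5.5, 5 mM DTT, 0.01% Triton X-100; compounds as serial 2-fold dilutions pin-transferred in DMSO. 15 min room-temperature preincubation, then Z-FR-AMC 2 μM final. Kinetic fluorescence read at ex 340/em 450 nm. Percent inhibition from the first 60 s signal change versus no-enzyme and uninhibited controls (48 wells each).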

SMILES | pIC50
N#Cc1nc(Nc2cccc(Cl)c2)nc(NC2CCCC2)n1 | 7.10
N#Cc1nc(Nc2cccc(Br)c2)nc(NC2CCCC2)n1 | 7.00
N#Cc1nc(Nc2cc(F)cc(F)c2)nc(NC2CCCC2)n1 | 7.20

Species: Mus musculus
Assay: Toxicity in mouse
Format: organism-based
Conditions: in vivo

SMILES | Activity
N#Cc1nc(Nc2cccc(Cl)c2)nc(NC2CCCC2)n1 | Non-toxic
N#Cc1nc(Nc2cc(F)cc(F)c2)nc(NC2CCCC2)n1 | Non-toxic

System: J774
Assay: Cytotoxicity against mouse J774 cells at 10 uM
Format: cell-based
Conditions: j774, 10 µM
In short: (§3)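 Irradiated (1000 rad) J774 macrophages plated overnight and infected 2 h with Y strain T. cruzi trypomastigotes. After parasite removal, cultured in RPMI-1640 with compound (n = 3), medium changed every 48 h, for 27 days. Toxicity to host cells (granulation, detachment, death) scored daily by phase-contrast microscopy at 400×.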

SMILES | Activity
N#Cc1nc(Nc2cccc(Cl)c2)nc(NC2CCCC2)n1 | Toxic
N#Cc1nc(Nc2cccc(Br)c2)nc(NC2CCCC2)n1 | Toxic
N#Cc1nc(Nc2cc(F)cc(F)c2)nc(NC2CCCC2)n1 | Toxic

Molecular target: Procathepsin L (Homo sapiens, UniProt P07711)
Sequence (P07711 whole entry): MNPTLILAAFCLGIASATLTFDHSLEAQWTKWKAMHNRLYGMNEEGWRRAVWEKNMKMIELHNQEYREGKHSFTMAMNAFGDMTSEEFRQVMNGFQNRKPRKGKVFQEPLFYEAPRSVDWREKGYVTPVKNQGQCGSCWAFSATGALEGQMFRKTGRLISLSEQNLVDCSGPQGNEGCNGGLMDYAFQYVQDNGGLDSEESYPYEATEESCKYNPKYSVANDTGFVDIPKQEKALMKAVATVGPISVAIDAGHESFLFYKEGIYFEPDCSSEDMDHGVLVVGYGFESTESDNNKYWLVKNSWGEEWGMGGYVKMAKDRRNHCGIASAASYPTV
Assay: Inhibition of human Cathepsin L
Conditions: not given
In short: as §1

SMILES | pIC50
N#Cc1nc(Nc2cccc(Cl)c2)nc(NC2CCCC2)n1 | 6.51
N#Cc1nc(Nc2cc(F)cc(F)c2)nc(NC2CCCC2)n1 | 6.69

Molecular target: Caspase-14 (Homo sapiens, UniProt P31944)
Sequence (P31944 6-146 limits assumed): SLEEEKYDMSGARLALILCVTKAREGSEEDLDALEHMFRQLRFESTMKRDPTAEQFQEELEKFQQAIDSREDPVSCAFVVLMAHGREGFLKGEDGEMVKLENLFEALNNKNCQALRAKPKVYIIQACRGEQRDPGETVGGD
Sequence (P31944 153-242 limits assumed): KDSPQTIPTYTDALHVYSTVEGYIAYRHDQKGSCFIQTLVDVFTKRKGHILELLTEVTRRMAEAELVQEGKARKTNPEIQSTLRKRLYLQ
Assay: Inhibition of human Caspase 14
Conditions: not given
In short: as §1

SMILES | pIC50
N#Cc1nc(Nc2cccc(Cl)c2)nc(NC2CCCC2)n1 | 4.85
N#Cc1nc(Nc2cc(F)cc(F)c2)nc(NC2CCCC2)n1 | 5.04

Molecular target: Cathepsin S (Homo sapiens, UniProt P25774)
Sequence (P25774 whole entry): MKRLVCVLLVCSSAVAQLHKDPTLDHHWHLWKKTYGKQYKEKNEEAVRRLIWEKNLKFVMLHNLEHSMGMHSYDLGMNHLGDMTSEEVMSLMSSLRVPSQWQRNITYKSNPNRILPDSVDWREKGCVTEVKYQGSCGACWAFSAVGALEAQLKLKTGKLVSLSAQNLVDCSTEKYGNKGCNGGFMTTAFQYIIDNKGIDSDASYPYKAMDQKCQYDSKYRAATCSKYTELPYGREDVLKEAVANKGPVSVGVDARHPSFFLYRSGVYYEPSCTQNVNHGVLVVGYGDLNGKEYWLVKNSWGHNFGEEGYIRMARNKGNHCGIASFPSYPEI
Assay: Inhibition of human Cathepsin S
Conditions: not given
In short: as §1

SMILES | pIC50
N#Cc1nc(Nc2cccc(Cl)c2)nc(NC2CCCC2)n1 | 5.19
N#Cc1nc(Nc2cc(F)cc(F)c2)nc(NC2CCCC2)n1 | 5.25

Molecular target: Caspase-4 (Homo sapiens, UniProt P49662)
Sequence (P49662 81-270 limits assumed): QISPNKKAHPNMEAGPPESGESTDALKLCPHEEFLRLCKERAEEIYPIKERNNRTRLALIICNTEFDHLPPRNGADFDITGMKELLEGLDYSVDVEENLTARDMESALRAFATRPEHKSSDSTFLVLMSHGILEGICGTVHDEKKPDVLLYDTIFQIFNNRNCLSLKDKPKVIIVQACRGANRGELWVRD
Sequence (P49662 290-377 limits assumed): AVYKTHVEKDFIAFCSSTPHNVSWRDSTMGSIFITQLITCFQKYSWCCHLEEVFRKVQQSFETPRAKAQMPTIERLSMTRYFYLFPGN
Assay: Inhibition of human Caspase 4
Conditions: not given
In short: as §1

SMILES | pIC50
N#Cc1nc(Nc2cc(F)cc(F)c2)nc(NC2CCCC2)n1 | 5.09

Species: Canis familiaris
Assay: Toxicity in dog
Format: organism-based, Canis lupus familiaris
Conditions: in vivo

SMILES | Activity
N#Cc1nc(Nc2cccc(Cl)c2)nc(NC2CCCC2)n1 | Non-toxic
N#Cc1nc(Nc2cc(F)cc(F)c2)nc(NC2CCCC2)n1 | Non-toxic

Molecular target: Cathepsin Z (Homo sapiens, UniProt Q9UBR2)
Sequence (Q9UBR2 whole entry): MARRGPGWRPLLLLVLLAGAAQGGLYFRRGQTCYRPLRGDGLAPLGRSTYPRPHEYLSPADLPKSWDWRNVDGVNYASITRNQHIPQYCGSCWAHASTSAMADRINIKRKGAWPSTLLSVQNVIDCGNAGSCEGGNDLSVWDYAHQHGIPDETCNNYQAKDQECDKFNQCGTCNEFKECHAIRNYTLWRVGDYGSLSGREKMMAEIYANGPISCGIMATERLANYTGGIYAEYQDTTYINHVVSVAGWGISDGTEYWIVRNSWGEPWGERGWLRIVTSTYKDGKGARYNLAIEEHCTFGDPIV
Assay: Inhibition of human Cathepsin X/Z
Conditions: not given
In short: as §1

SMILES | pIC50
N#Cc1nc(Nc2cccc(Cl)c2)nc(NC2CCCC2)n1 | 5.19
N#Cc1nc(Nc2cc(F)cc(F)c2)nc(NC2CCCC2)n1 | 5.50

System: J774
Assay: Cytotoxicity against mouse J774 cells at 5 uM
Format: cell-based
Conditions: j774, 5 µM
In short: as §3

SMILES | Activity
N#Cc1nc(Nc2cccc(Br)c2)nc(NC2CCCC2)n1 | Toxic
N#Cc1nc(Nc2cc(F)cc(F)c2)nc(NC2CCCC2)n1 | Toxic

Molecular target: T4, Cruzipain
Assay: Inhibition of recombinant Trypanosoma cruzi cruzain after 5 mins by spectrofluorimetric analysis
Conditions: not given
In short: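 Recombinant cruzain at 4 nM (activated procruzain, anion-exchange purified) in 100 mM sodium acetate pH 5.5, 5 mM DTT, 0.001% Triton X-100. Preincubated 5 min at room temperature with compound in DMSO, then Z-Phe-Arg-AMC 10 μM. Fluorescence rate read at ex 355/em 460 nm; DMSO controls; IC50 by curve fitting.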

SMILES | pIC50
N#Cc1nc(Nc2cccc(Cl)c2)nc(NC2CCCC2)n1 | 8.70
N#Cc1nc(Nc2cccc(Br)c2)nc(NC2CCCC2)n1 | 8.70
N#Cc1nc(Nc2cc(F)cc(F)c2)nc(NC2CCCC2)n1 | 8.40

System: not listed separately
Assay: Inhibition of recombinant Trypanosoma brucei rhodesain after 5 mins by spectrofluorimetric analysis
Conditions: not given
In short: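 Recombinant rhodesain, 4 nM, preincubated 5 min at room temperature with compound (DMSO) in 100 mM sodium acetate pH 5.5, 5 mM DTT, 0.001% Triton X-100. Reaction started with 10 μM Z-Phe-Arg-AMC; rate of AMC fluorescence increase read at ex 355/em 460 nm. IC50 from curve fitting; DMSO-only wells as positive control.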

SMILES | pIC50
N#Cc1nc(Nc2cccc(Cl)c2)nc(NC2CCCC2)n1 | 8.22
N#Cc1nc(Nc2cccc(Br)c2)nc(NC2CCCC2)n1 | 8.22
N#Cc1nc(Nc2cc(F)cc(F)c2)nc(NC2CCCC2)n1 | 8.30

Molecular target: Tissue-type plasminogen activator (Homo sapiens, UniProt P00750)
Sequence (P00750 whole entry): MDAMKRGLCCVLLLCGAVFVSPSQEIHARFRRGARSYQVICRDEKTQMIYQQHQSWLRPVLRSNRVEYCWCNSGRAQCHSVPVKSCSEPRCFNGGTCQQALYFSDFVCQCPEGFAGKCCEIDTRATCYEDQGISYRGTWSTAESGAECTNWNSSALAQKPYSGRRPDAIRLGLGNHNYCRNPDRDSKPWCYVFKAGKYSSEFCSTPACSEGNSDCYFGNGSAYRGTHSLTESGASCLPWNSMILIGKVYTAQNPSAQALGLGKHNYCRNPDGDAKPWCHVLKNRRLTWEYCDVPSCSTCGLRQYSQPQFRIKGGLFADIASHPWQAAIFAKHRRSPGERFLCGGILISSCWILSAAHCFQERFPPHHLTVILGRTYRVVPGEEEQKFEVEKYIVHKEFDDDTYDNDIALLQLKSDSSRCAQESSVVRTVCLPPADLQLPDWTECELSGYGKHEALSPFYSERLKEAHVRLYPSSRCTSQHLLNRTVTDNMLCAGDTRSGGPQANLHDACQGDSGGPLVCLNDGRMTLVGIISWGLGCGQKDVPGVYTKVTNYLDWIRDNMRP
Assay: Inhibition of human tPA
Conditions: not given
In short: as §1

SMILES | pIC50
N#Cc1nc(Nc2cccc(Cl)c2)nc(NC2CCCC2)n1 | 6.07
N#Cc1nc(Nc2cc(F)cc(F)c2)nc(NC2CCCC2)n1 | 5.89

Molecular target: T5, Cathepsin K (Homo sapiens, UniProt P43235)
T5 sequence (P43235 whole entry): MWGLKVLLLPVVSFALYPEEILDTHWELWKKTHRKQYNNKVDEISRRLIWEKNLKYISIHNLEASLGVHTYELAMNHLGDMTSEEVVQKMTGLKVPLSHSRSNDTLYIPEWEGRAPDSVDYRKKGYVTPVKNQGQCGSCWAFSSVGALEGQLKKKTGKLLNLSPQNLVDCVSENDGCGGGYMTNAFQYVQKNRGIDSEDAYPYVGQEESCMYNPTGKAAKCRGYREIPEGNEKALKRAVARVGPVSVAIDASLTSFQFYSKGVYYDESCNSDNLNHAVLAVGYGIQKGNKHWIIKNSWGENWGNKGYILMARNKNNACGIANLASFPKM
Assay: Inhibition of human Cathepsin K/O2
Conditions: not given
In short: as §1

SMILES | pIC50
N#Cc1nc(Nc2cccc(Cl)c2)nc(NC2CCCC2)n1 | 7.76
N#Cc1nc(Nc2cc(F)cc(F)c2)nc(NC2CCCC2)n1 | 7.69

Species: Rattus norvegicus
Assay: Toxicity in rat
Format: organism-based
Conditions: in vivo

SMILES | Activity
N#Cc1nc(Nc2cccc(Cl)c2)nc(NC2CCCC2)n1 | Non-toxic
N#Cc1nc(Nc2cc(F)cc(F)c2)nc(NC2CCCC2)n1 | Non-toxic
